Experimental data published in article PMC2695835 (Bioorganic & medicinal chemistry, 2009).
Where “and” joins values, the source holds several entries; their conditions need not be identical. Identical values can stand only once.

Molecular target: T1, GVIA iPLA2 (Homo sapiens, UniProt O60733)
T1 sequence (O60733 1-806): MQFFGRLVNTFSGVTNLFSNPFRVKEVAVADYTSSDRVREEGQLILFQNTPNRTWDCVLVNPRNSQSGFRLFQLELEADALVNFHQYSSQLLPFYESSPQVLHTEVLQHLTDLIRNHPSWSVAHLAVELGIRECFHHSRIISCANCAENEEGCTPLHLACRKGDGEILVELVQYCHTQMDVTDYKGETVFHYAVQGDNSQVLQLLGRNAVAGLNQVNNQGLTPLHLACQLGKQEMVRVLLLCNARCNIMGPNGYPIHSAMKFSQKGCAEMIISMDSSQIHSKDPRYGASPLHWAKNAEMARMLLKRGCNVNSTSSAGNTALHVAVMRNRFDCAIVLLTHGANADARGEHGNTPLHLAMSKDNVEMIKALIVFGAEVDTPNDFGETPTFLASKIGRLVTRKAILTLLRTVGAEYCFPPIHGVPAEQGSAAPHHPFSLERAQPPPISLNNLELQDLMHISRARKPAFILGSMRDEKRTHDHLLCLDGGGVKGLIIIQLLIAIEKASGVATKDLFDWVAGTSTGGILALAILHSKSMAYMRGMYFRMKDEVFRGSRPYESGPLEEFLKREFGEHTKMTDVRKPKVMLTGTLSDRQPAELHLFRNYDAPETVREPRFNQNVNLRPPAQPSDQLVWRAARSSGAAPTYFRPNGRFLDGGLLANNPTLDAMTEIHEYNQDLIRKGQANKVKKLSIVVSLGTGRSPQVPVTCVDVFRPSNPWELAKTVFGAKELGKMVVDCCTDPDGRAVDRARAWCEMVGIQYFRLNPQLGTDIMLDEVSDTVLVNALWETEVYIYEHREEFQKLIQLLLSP
Assay: In vitro GVIA iPLA2 inhibition, mixed micellar modified Dole assay
Type: biochemical
Details: mole fraction of inhibitor in total substrate interface required to inhibit the enzyme by 50%; mixed micelles
How it was run: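 Human GVIA iPLA2 on Triton X-100 mixed micelles, either 400 μM Triton X-100/99 μM DPPC/1.5 μM 14C-DPPC in 200 mM HEPES pH 7.0, 1 mM ATP, 2 mM DTT, 0.1 mg/ml BSA, or 400 μM Triton/98.3 μM PAPC/1.7 μM 14C-PAPC in 100 mM HEPES pH 7.5, 2 mM ATP, 4 mM DTT. XI(50) obtained when screening inhibition exceeded 90%: 7 points (typically 0.005–0.091 mole fraction), linear or one-site hyperbola (BMAX = 100) fit.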

| SMILES | GVIA iPLA2 XI(50) |
| --- | --- |
| CCCCCCCCCCCCCCC(=O)C(=O)N[C@@H](CCCC)C(=O)NCC(=O)OC [Compound 4a, (S)-Methyl 2-(2-(2-oxohexadecanamido)hexanamido)acetate] | 0.045 ± 0.018 mole fraction |
| CCCCCCCCCCCCCCC(=O)C(=O)N[C@H](C(=O)NCC(=O)OC(C)(C)C)C(C)C [Compound 8b, (S)-tert-Butyl 2-(3-methyl-2-(2-oxohexadecanamido)butanamido)acetate] | 0.044 ± 0.025 mole fraction |
| CCCCCCCCCCCCCCC(=O)C(=O)N[C@@H](CCCC)C(=O)NCC(=O)OCC [Compound 4c, (S)-Ethyl 2-(2-(2-oxohexadecanamido)hexanamido)acetate] | 0.020 mole fraction and 0.020 ± 0.002 mole fraction |
| CCCCCCCCCCCCCCC(=O)C(=O)N[C@@H](CCCC)COCC(=O)OCC [Compound 13, (S)-Ethyl 2-(2-(2-oxohexadecanamido)hexyloxy)acetate] | 0.017 mole fraction and 0.017 ± 0.002 mole fraction |
| CCCCCCCCCCCCCCC(=O)C(=O)N[C@@H](CCCC)C(=O)NCC(=O)OC(C)(C)C [Compound 8a, (S)-tert-Butyl 2-(2-(2-oxohexadecanamido)hexanamido)acetate] | 0.011 mole fraction and 0.011 ± 0.001 mole fraction |
